Data as given in ChEMBL document CHEMBL3627612, “Hirsutinolide Series Inhibit Stat3 Activity, Alter GCN1, MAP1B, Hsp105, G6PD, Vimentin, TrxR1, and Importin α-2 Expression, and Induce Antitumor Effects against Human Glioma” (J Med Chem, 2015).
Calls of active or inactive are those of the source. The calls are words filed in the database; no cut-off is given here.

Legend:
[1] = biological target: Heat shock protein 105 kDa (Homo sapiens) (UniProt Q92598); test: Decrease in Hsp105 expression in human U373MG cells at 5 uM for 2 hrs by immunoblot analysis; assay type: functional, cell-based; conditions: U-373MG ATCC
Chain of Heat shock protein 105 kDa (Homo sapiens) (Q92598 whole entry): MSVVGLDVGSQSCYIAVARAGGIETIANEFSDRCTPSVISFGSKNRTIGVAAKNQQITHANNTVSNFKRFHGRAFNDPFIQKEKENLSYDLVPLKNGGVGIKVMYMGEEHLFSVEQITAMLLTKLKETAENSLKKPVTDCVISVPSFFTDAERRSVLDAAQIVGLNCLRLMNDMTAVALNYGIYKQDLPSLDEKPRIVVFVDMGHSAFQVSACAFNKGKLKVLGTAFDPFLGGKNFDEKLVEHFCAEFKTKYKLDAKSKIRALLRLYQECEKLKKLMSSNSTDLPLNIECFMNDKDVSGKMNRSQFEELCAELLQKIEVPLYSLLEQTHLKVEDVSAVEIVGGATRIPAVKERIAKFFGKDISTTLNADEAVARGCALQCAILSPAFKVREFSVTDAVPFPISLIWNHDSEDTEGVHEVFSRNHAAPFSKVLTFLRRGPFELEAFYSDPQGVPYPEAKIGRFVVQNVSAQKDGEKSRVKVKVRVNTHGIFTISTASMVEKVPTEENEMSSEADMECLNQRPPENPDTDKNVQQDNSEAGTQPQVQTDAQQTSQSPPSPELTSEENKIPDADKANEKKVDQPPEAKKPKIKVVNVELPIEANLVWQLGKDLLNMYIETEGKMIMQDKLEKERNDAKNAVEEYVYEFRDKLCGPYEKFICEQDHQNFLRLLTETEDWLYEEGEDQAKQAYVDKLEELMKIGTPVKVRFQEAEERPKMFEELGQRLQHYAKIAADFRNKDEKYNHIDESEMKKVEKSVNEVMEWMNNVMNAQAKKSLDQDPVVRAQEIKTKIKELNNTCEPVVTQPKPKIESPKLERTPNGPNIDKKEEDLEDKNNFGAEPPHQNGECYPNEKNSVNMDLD

[2] = Decrease in vimentin expression in human Glioma (G22) patient derived xenograft cells at 5 uM for 2 hrs by immunoblot analysis; assay type: functional; conditions: Glioma cell
U-251 [3] = test: Increase in importin subunit alpha2 expression in human U251MG cells at 5 uM for 2 hrs by immunoblot analysis; assay type: functional, cell-based
[4] = Decrease in TrxR1 expression in human U251MG cells at 5 uM for 2 hrs by immunoblot analysis; assay type: functional, cell-based; conditions: U-251
[5] = biological target: Microtubule-associated protein 1B (Homo sapiens) (UniProt P46821); test: Decrease in MAP1B expression in human U251MG cells at 5 uM for 2 hrs by immunoblot analysis; assay type: functional, cell-based; conditions: U-251
U-251 [6] = test: Antimitotic activity in human U251MG cells assessed as defect in sister chromatid segragation at 8 uM after 15 hrs confocal microscopic analysis; assay type: functional, cell-based
In short: (§1)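 U251MG on coverslips synchronized by double thymidine block (2 mM), released 9 h, treated 15 h (8 μM; paclitaxel 100 nM). Fixed 4% paraformaldehyde, digitonin-permeabilized, BSA-blocked, stained for β-tubulin and MAP1B with DAPI counterstain; chromatid structure and segregation scored by confocal microscopy.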

U-251 [7] = test: Antiproliferative activity against human U251MG cells at 5 uM for 24 hrs by BrdU incorporation assay; assay type: functional, cell-based
In short: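 U251MG on glass coverslips treated with DMSO or 5 μM compound for 3–24 h; 10 μM BrdU added during the last 2 h. Cells fixed in 4% paraformaldehyde, stained with anti-BrdU antibody, DAPI counterstained, imaged by fluorescence microscopy and counted.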

Mus musculus [8] = test: Toxicity in mouse xenografted with U251MG cells assessed as effect on body weight at 2 mg/kg three times a week for 33 days administered via oral gavage; assay type: organism-based, U-251; conditions: in vivo, 792 h
In short: (§2)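 Four-week-old female athymic nude mice, injected subcutaneously in the left flank with 7.3×10^6 U251MG cells in PBS/matrigel (1:1). Tumors of 170–250 mm^3 formed by day 20, and groups were matched for mean size. Dosing was 2 mg/kg by oral gavage, three times weekly for 33 days, with 1% DMSO vehicle. Animals were monitored daily and weighed every 3 days.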

U-251 [9] = test: Antimitotic activity in human U251MG cells assessed as defect in chromatid structure at 8 uM after 15 hrs confocal microscopic analysis; assay type: functional, cell-based; in short: as §1
U-251 [10] = test: Antitumor activity against human U251MG cells xenografted in mouse assessed as decrease in tumor growth at 2 mg/kg three times a week for 33 days administered via oral gavage; assay type: functional, organism-based
In short: (§3)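 Female athymic nude mice, 4 weeks old, given subcutaneous flank injections of 7.3×10^6 U251MG cells in PBS/matrigel; dosing began at 170–250 mm3 tumors (day 20). Oral gavage 2 mg/kg, vehicle 1% DMSO, for 33 days. Caliper volumes V = 0.52×a²×b, compared with vehicle by paired t test; tumor lysates immunoblotted for pStat3, Stat3, GAPDH.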

Glioma cell = test: Increase in importin subunit alpha2 expression in human Glioma (G22) patient derived xenograft cells at 5 uM for 2 hrs by immunoblot analysis; assay type: functional
U-251 [11] = test: Increase in importin subunit alpha2 expression in human U251MG cells at 5 uM for 1 hr by mass spectrometry relative to control; assay type: functional
In short: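 Global proteomic mass spectrometry of lysates from U251MG cells treated 1 h with 5 μM compound; protein levels expressed relative to DMSO-treated cells.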

[12] = biological target: Microtubule-associated protein 1B (Homo sapiens) (UniProt P46821); test: Decrease in MAP1B expression in human U373MG cells at 5 uM for 2 hrs by immunoblot analysis; assay type: functional, cell-based; conditions: U-373MG ATCC
[13] = Decrease in G6PD expression in human U373MG cells at 5 uM for 2 hrs by immunoblot analysis; assay type: functional, cell-based; conditions: U-373MG ATCC
[14] = biological target: Stalled ribosome sensor GCN1 (Homo sapiens) (UniProt Q92616); test: Decrease in GCN1 expression in human U373MG cells at 5 uM for 2 hrs by immunoblot analysis; assay type: functional, cell-based; conditions: U-373MG ATCC
Chain of Stalled ribosome sensor GCN1 (Homo sapiens) (Q92616 whole entry): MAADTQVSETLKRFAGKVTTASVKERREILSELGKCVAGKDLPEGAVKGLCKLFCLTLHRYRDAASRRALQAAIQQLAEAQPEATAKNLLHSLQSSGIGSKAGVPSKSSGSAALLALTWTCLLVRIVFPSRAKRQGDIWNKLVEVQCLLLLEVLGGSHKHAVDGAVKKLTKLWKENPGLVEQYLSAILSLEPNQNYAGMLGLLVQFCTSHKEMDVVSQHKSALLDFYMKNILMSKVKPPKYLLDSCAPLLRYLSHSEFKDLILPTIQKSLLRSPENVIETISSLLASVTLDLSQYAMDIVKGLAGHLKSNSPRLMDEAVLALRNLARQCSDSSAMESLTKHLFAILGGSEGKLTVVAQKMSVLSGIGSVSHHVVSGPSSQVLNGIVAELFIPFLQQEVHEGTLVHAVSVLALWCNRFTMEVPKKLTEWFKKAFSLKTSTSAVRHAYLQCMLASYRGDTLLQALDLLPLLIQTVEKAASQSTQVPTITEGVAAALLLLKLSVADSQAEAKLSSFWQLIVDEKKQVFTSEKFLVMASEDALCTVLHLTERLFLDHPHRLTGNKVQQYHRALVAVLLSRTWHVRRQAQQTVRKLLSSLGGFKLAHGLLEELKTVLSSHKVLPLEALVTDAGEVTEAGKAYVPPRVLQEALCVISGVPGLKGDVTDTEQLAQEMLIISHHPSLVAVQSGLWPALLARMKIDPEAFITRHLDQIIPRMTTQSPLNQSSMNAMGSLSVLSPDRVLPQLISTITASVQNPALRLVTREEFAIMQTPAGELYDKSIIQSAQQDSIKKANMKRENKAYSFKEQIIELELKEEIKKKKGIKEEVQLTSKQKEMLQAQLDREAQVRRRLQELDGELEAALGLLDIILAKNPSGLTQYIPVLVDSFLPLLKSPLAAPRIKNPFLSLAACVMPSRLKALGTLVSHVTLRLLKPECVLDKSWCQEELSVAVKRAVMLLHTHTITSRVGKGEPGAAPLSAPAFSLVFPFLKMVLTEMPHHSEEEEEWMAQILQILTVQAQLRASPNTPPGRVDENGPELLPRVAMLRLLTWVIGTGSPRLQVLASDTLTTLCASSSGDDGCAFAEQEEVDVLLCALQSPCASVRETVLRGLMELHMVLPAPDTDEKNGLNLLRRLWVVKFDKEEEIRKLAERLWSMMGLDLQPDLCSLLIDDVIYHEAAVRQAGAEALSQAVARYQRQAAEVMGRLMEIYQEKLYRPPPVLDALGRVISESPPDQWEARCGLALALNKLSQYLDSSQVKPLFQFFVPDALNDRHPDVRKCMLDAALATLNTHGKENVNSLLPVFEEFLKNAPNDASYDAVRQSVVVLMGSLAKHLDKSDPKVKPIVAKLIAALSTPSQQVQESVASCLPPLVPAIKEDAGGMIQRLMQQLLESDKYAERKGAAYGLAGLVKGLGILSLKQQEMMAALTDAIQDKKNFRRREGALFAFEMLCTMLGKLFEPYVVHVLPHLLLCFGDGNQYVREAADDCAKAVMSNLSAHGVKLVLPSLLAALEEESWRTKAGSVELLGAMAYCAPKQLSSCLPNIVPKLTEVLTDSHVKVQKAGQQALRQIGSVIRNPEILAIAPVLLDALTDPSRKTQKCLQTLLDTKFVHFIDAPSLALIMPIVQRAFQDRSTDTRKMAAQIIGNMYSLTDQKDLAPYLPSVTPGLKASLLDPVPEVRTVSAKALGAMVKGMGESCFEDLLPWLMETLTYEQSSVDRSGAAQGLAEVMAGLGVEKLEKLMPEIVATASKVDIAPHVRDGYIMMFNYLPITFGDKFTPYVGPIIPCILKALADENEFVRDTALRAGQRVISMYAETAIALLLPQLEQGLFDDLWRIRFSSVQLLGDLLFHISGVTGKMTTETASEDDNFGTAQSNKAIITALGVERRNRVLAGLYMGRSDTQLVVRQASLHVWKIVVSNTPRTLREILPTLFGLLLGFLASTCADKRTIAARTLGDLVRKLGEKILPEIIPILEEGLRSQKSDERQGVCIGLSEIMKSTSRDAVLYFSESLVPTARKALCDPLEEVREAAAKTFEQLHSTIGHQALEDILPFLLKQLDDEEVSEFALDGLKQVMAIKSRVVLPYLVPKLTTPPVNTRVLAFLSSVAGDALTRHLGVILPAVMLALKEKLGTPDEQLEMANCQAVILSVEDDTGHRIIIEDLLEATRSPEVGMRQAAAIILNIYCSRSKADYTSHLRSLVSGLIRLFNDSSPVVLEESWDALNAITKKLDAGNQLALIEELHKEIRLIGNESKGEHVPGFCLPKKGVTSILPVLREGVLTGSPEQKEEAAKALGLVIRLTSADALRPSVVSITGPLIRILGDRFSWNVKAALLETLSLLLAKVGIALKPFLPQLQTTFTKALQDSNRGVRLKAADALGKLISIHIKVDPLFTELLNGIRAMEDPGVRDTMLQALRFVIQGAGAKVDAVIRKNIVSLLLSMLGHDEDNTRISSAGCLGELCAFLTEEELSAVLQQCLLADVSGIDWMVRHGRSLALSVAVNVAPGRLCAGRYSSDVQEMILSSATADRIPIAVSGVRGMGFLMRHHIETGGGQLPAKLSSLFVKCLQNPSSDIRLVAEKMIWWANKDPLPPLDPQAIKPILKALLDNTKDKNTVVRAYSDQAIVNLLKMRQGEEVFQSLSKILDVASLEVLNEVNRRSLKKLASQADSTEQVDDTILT

[15] = biological target: Stalled ribosome sensor GCN1 (Homo sapiens) (UniProt Q92616); test: Decrease in GCN1 expression in human U251MG cells at 5 uM for 2 hrs by immunoblot analysis; assay type: functional, cell-based; conditions: U-251
[16] = biological target: Microtubule-associated protein 1B (Homo sapiens) (UniProt P46821); test: Decrease in MAP1B expression in human Glioma (G22) patient derived xenograft cells at 5 uM for 2 hrs by immunoblot analysis; assay type: functional; conditions: Glioma cell
[17] = Decrease in vimentin expression in human U373MG cells at 5 uM for 2 hrs by immunoblot analysis; assay type: functional, cell-based; conditions: U-373MG ATCC
[18] = Decrease in vimentin expression in human U251MG cells at 5 uM for 2 hrs by immunoblot analysis; assay type: functional, cell-based; conditions: U-251
Mus musculus [19] = test: Toxicity in mouse xenografted with U251MG cells assessed as lethargy at 2 mg/kg three times a week for 33 days administered via oral gavage; assay type: organism-based, U-251; conditions: in vivo, 792 h; in short: as §2
[20] = Decrease in TrxR1 expression in human U373MG cells at 5 uM for 2 hrs by immunoblot analysis; assay type: functional, cell-based; conditions: U-373MG ATCC
[21] = biological target: Heat shock protein 105 kDa (Homo sapiens) (UniProt Q92598); test: Decrease in Hsp105 expression in human Glioma (G22) patient derived xenograft cells at 5 uM for 2 hrs by immunoblot analysis; assay type: functional; conditions: Glioma cell
[22] = biological target: Stalled ribosome sensor GCN1 (Homo sapiens) (UniProt Q92616); test: Decrease in GCN1 expression in human Glioma (G22) patient derived xenograft cells at 5 uM for 2 hrs by immunoblot analysis; assay type: functional; conditions: Glioma cell
Mus musculus [23] = test: Toxicity in mouse xenografted with U251MG cells assessed as loss of appetite at 2 mg/kg three times a week for 33 days administered via oral gavage; assay type: organism-based, U-251; conditions: in vivo, 792 h; in short: as §2
Mus musculus [24] = test: Toxicity in mouse xenografted with U251MG cells assessed as activity at 2 mg/kg three times a week for 33 days administered via oral gavage; assay type: organism-based, U-251; conditions: in vivo, 792 h; in short: as §2
U373 MG = test: Increase in importin subunit alpha2 expression in human U373MG cells at 5 uM for 2 hrs by immunoblot analysis; assay type: functional, cell-based; conditions: U-373MG ATCC
[25] = biological target: Microtubule-associated protein 1B (Homo sapiens) (UniProt P46821); test: Decrease in MAP1B expression in human U251MG cells at 5 uM for 1 hr by mass spectrometry relative to control; assay type: functional, cell-based; conditions: U-251
In short: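 U251MG cells treated 1 h with 5 μM compound; whole-cell lysates analyzed by global proteomics mass spectrometry; protein levels expressed relative to DMSO-treated cells.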

[26] = Decrease in TrxR1 expression in human Glioma (G22) patient derived xenograft cells at 5 uM for 2 hrs by immunoblot analysis; assay type: functional; conditions: Glioma cell
[27] = Decrease in G6PD expression in human U251MG cells at 5 uM for 2 hrs by immunoblot analysis; assay type: functional, cell-based; conditions: U-251
[28] = Decrease in G6PD expression in human Glioma (G22) patient derived xenograft cells at 5 uM for 2 hrs by immunoblot analysis; assay type: functional; conditions: Glioma cell
U-251 [29] = test: Antitumor activity against human U251MG cells xenografted in mouse assessed as decrease in pStat3 level in tumor at 2 mg/kg three times a week for 33 days administered via oral gavage by immunoblot analysis; assay type: functional, organism-based; in short: as §3
[30] = biological target: Heat shock protein 105 kDa (Homo sapiens) (UniProt Q92598); test: Decrease in Hsp105 expression in human U251MG cells at 5 uM for 2 hrs by immunoblot analysis; assay type: functional, cell-based; conditions: U-251
U-251 [31] = test: Antitumor activity against human U251MG cells xenografted in mouse assessed as decrease in Stat3 level in tumor at 2 mg/kg three times a week for 33 days administered via oral gavage by immunoblot analysis; assay type: functional, organism-based; in short: as §3
[32] = Antiproliferative activity against human U251MG cells for 72 hrs by cyquant assay; assay type: functional, cell-based; conditions: U-251, 72 h
In short: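 CyQuant proliferation assay after 72 h compound exposure of cultured cells; relative viability normalized to DMSO-treated control; IC50 values derived. Glioma lines grown in RPMI or DMEM with 10% FBS and 1% nonessential amino acids.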

Row | SMILES | inhibition [1] | inhibition [2] | Activity (U-251 [3]) | inhibition [4] | inhibition [5] | Activity (U-251 [6]) | Activity (U-251 [7]) | Activity (Mus musculus [8]) | Activity (U-251 [9]) | Activity (U-251 [10]) | Activity (Glioma cell) | fold change (FC) (U-251 [11]) | inhibition [12] | inhibition [13] | inhibition [14] | inhibition [15] | inhibition [16] | inhibition [17] | inhibition [18] | Activity (Mus musculus [19]) | further results
1 | C/C=C(\C)C(=O)OCC1=C2/C(=C\[C@@]3(C)CC[C@](O)(O3)[C@H](C)C[C@@H]2O)OC1=O | Active | Active | Active | Active | Active | Active | Active | Non-toxic | Active | Active | Active | 2.421 | Active | Active | Active | Active | Active | Active | Active | Non-toxic | inhibition [20]: Active; inhibition [21]: Active; inhibition [22]: Active; Activity (Mus musculus [23]): Non-toxic; Activity (Mus musculus [24]): Non-toxic; Activity (U373 MG): Active; fold change (FC) [25]: 0.413; inhibition [26]: Active; inhibition [27]: Active; inhibition [28]: Active; Activity (U-251 [29]): Active; inhibition [30]: Active; Activity (U-251 [31]): Active
2 | C/C=C(\C)C(=O)O[C@H]1C[C@@H](C)[C@]2(O)CC[C@](C)(/C=C3/OC(=O)C(COC(C)=O)=C31)O2 | Active | Active | Active | Active | Active | Active | Active | Non-toxic | Active | Active | Active | 2.0137 | Active | Active | Active | Active | Active | Active | Active | Non-toxic | IC50 [32]: 1700 nM; inhibition [20]: Active; inhibition [21]: Active; inhibition [22]: Active; Activity (Mus musculus [23]): Non-toxic; Activity (Mus musculus [24]): Non-toxic; Activity (U373 MG): Active; fold change (FC) [25]: 0.649; inhibition [26]: Active; inhibition [27]: Active; inhibition [28]: Active; Activity (U-251 [29]): Active; inhibition [30]: Active; Activity (U-251 [31]): Active
3 | C/C=C(\C)C(=O)O[C@H]1C[C@@H](C)[C@]2(OC)CC[C@](C)(/C=C3/OC(=O)C(COC(C)=O)=C31)O2 |  |  |  |  |  |  |  |  |  |  |  |  |  |  |  |  |  |  |  |  | IC50 [32]: 3400 nM
